Screens as filed in PubChem.
EBV LMP1 NFkB: inhibitors of Epstein-Barr LMP1-induced NF-kappaB reporter; LMP1-induced NF-kappaB luciferase reporter cells, luminescence; inhibition, % at 12.5 µM; 350,000 tested, 0.69% active; in the data active = inhibition above about 41%;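 note: 0% = neutral control wells and 100% = reference inhibitor control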
NR2E3 ag-1: agonists of human nuclear receptor NR2E3; inhibition of corepressor binding, % at 4.78 µM; Q9Y5X4; 320,000 tested, 0.12% active; AID 2300; GST-NR2E3/biotin-RetCOR TR-FRET, 1536-well;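 active = percent inhibition above the cutoff of mean plus 3 SD of all tested compounds, set per screening campaign, cut at about 20% in these data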;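 note: 0% = DMSO wells and 100% = biotin wells as full block of FRET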
Target sequence (Q9Y5X4 whole entry, looked up): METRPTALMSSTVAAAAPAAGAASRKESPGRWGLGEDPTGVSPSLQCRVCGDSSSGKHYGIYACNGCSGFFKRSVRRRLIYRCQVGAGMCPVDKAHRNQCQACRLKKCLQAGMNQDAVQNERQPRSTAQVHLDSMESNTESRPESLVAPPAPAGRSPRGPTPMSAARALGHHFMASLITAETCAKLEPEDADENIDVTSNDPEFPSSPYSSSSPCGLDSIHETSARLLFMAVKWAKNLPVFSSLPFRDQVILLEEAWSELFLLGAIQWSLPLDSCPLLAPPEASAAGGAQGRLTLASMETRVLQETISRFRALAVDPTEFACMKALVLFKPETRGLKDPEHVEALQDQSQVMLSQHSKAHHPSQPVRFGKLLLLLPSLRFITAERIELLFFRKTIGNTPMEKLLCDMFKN
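System: GST-tagged NR2E3 plus biotinylated RetCOR corepressor; Amount: 1.35 nM GST-tagged NR2E3 final; Dosing: single nominal compound dose of 4.8 µM; Schedule: 5 h incubation at 4 °C; Technique: TR-FRET with europium anti-GST and streptavidin-D2, 340 nm excitation; Controls: biotin wells as high control, 0.6% DMSO wells as low control.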
TROY NFkB inh: blocks TROY-dependent signaling in reporter cells; Q293 LMP1-TROYcd NF-kB luciferase reporter, 4 h; inhibition, % at 10 µM; 360,000 tested, 0.98% active; AID 1347056;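 active = compounds whose plate-normalised and pattern-corrected inhibition of the luciferase reporter signal at the single screening dose is 50% or more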
NR2E3 ag-2: human photoreceptor-specific nuclear receptor agonism. 360,000 tested, 0.35% active. inhibition of corepressor binding, % at 3.98 µM. Q9Y5X4. CHO-S Gal4-NCOR/VP16-NR2E3 two-hybrid, luciferase;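 active = inhibition above the mean of all tested compounds plus 3 SD, cut at about 70% in these data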;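 note: 0% = DMSO with NR2E3 transfected cells and 100% = cells lacking NR2E3 construct; higher means lower luciferase signal from less NR2E3 corepressor binding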
HIF activator: HIF pathway transcriptional activation; activation, % at 7.5 µM (by protocol); 300,000 tested, 0.32% active; U2OS HRE-luciferase reporter, luminescence; normalized: DMSO 0%, desferrioxamine 100%; AID 1910;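 active = mean activation of at least 10% of the iron chelator positive control signal, with at least half of replicates also reaching 10%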
* marks the source's active call; other numbers are inactive results. In the library only some 2% were active in any assay of this set; here they are far more common.

For CC(=O)NC(Nc1c(C)n(C)n(-c2ccccc2)c1=O)C(Cl)(Cl)Cl (configuration not stated) the results were EBV LMP1 NFkB -7, NR2E3 ag-1 -1, TROY NFkB inh 63*, NR2E3 ag-2 1 and HIF activator 0.
`CCOC(=O)c1c(-c2ccc(OC)cc2)csc1/N=C/C1=C(O)CCCC1=O` gave EBV LMP1 NFkB 53*, NR2E3 ag-1 -3, TROY NFkB inh 12, NR2E3 ag-2 -7 and HIF activator -1.
Screening CCn1cc(C(=O)NC(=S)Nc2sc3c(c2C(=O)OC)CCCCCC3)cn1 returned EBV LMP1 NFkB -50, NR2E3 ag-1 -4, TROY NFkB inh 71*, NR2E3 ag-2 -33 and HIF activator 0.
`O=C(NCc1cccnc1)c1ccc2sc([C@H]3C[C@H](O)[C@@H](CO)O3)nc2c1` gave TROY NFkB inh -3 and NR2E3 ag-2 13.
For CN(C)c1nc(-c2ccccc2)nc(-c2ccc(Cl)cc2)c1C#N the results were EBV LMP1 NFkB -1, NR2E3 ag-1 1, TROY NFkB inh -20, NR2E3 ag-2 -21 and HIF activator 0.
`COc1ccc(-c2c(C)nc3c(-c4ccc(F)cc4)cnn3c2N)cc1` gave EBV LMP1 NFkB -16, NR2E3 ag-1 2, TROY NFkB inh 55*, NR2E3 ag-2 -57 and HIF activator 4.
COC(=O)CC/C(O)=C1\C(=O)CC(C)(C)CC1=NCCc1nc2ccccc2[nH]1 was read as EBV LMP1 NFkB 2, NR2E3 ag-1 1, TROY NFkB inh 4, NR2E3 ag-2 9 and HIF activator 0.
For C/C(=N\NC(=O)C1COc2ccccc2O1)c1cc2ccccc2o1 (configuration not stated) the results were EBV LMP1 NFkB 40*, NR2E3 ag-1 2, TROY NFkB inh -21, NR2E3 ag-2 -13 and HIF activator 0.
For Cc1ccc(C(=O)Nc2cccc(C(=O)NC3CCCCC3)c2)cc1 the results were EBV LMP1 NFkB -3, NR2E3 ag-1 -2, TROY NFkB inh -4, NR2E3 ag-2 -31 and HIF activator 1.
`Cc1ccc(N=Cc2ccc[nH]2)c(O)c1` gave EBV LMP1 NFkB -24, NR2E3 ag-1 0, TROY NFkB inh 76*, NR2E3 ag-2 1 and HIF activator -3.
For N#Cc1cccc(C=C(C(=O)c2ccccc2)c2ccccc2)c1 the results were TROY NFkB inh -50 and NR2E3 ag-2 2.
`CCOC(=O)N1CCN(C(=O)C2CCC(=O)N(Cc3ccccc3OC)C2)CC1` (configuration not stated) gave EBV LMP1 NFkB 46*, TROY NFkB inh -10 and NR2E3 ag-2 -41.
For COc1ccc(NC(=O)N2CCCc3ccccc32)c(OC)c1 the results were EBV LMP1 NFkB 8, TROY NFkB inh 70*, NR2E3 ag-2 13 and HIF activator 1.
COCCN(C(=O)CNC(=O)c1ccco1)C(C(=O)NC1CCCC1)c1ccc(OC)c(OC)c1 (configuration not stated) was read as EBV LMP1 NFkB 1, NR2E3 ag-1 2, TROY NFkB inh -14, NR2E3 ag-2 -14 and HIF activator -1.
`Cc1nc2c(O)c3c(c(O)c2nc1C)C1C=CC3CC1` gave EBV LMP1 NFkB 68*, TROY NFkB inh -6 and NR2E3 ag-2 24.
`O=C(NCc1ccccc1)c1cc(C2CCCN(C(=O)C3CC3)C2)on1` (configuration not stated) gave TROY NFkB inh -25 and NR2E3 ag-2 -28.
`O=C(Nc1ccc(OC(F)F)c(Cl)c1)C(c1ccccc1)c1ccccc1` gave EBV LMP1 NFkB 9, NR2E3 ag-1 4, TROY NFkB inh 57*, NR2E3 ag-2 26 and HIF activator 0.
`CCCCCc1c(-c2ccc(F)cc2F)ncn1CCc1ccccc1OC` gave TROY NFkB inh 7 and NR2E3 ag-2 -19.
O=S(=O)(Nc1ccc(-n2cccc2)cc1)c1ccc(F)cc1 was read as EBV LMP1 NFkB -2, NR2E3 ag-1 -1, TROY NFkB inh 24, NR2E3 ag-2 -23 and HIF activator 0.
CCCCN1C(=O)c2ccc(C(=O)Nc3cccc(C)c3C)cc2C1=O was read as EBV LMP1 NFkB -1, NR2E3 ag-1 -2, TROY NFkB inh -40, NR2E3 ag-2 -32 and HIF activator 0.
CCCCCCCCN1C(=O)[C@H](CC(=O)N2CCN(C(=O)C3CC3)CC2)C[C@@]2(C(=O)OCC)CCCC=C12 was read as TROY NFkB inh 2 and NR2E3 ag-2 -7.
CC(C)Cn1c(/C=N/Nc2nc3ccccc3[nH]2)nc2ccccc21 was read as EBV LMP1 NFkB 21, TROY NFkB inh -14, NR2E3 ag-2 1 and HIF activator 23*.
Screening O=C(C=Cc1ccccc1)c1ccc([N+](=O)[O-])cc1 returned EBV LMP1 NFkB 56*, TROY NFkB inh 1 and NR2E3 ag-2 -51.
`Cc1cccc(CS(=O)(=O)c2ncc(Cl)c(C(=O)Nc3c(C)cccc3C)n2)c1` gave EBV LMP1 NFkB 11, NR2E3 ag-1 1, TROY NFkB inh 67*, NR2E3 ag-2 17 and HIF activator 1.
CCN(C(=O)CN1C(=O)NC2(CCCC2)C1=O)c1nc2c(C)cccc2s1 was read as EBV LMP1 NFkB 0, TROY NFkB inh -17 and NR2E3 ag-2 -5.
COc1cccc(N2CC(=O)Nc3c(oc4nc(-c5ccccc5)cc(C)c34)C2=O)c1 was read as EBV LMP1 NFkB -48, NR2E3 ag-1 3, TROY NFkB inh 71*, NR2E3 ag-2 1 and HIF activator -1.
COc1ccc(-c2cn3cc(C)ccc3n2)cc1F was read as EBV LMP1 NFkB 33, NR2E3 ag-1 -3, TROY NFkB inh 61*, NR2E3 ag-2 -99 and HIF activator -2.
For COc1ccc(-c2cc(C(F)(F)F)nc(S(=O)(=O)CCCC(=O)Nc3cc(C)on3)n2)cc1OC the results were EBV LMP1 NFkB -1, TROY NFkB inh 52*, NR2E3 ag-2 -29 and HIF activator 12*.
`Cc1csc(N/N=C/c2ccc([N+](=O)[O-])cc2)n1` gave EBV LMP1 NFkB -30, NR2E3 ag-1 2, TROY NFkB inh 0, NR2E3 ag-2 -31 and HIF activator 1.
O=c1cc(-c2ccc(O)cc2)oc2ccc3ccccc3c12 was read as EBV LMP1 NFkB -7, NR2E3 ag-1 -1, TROY NFkB inh 88* and NR2E3 ag-2 20.
For COC(=O)c1ccc(C(C(=O)NCc2ccccc2)N(Cc2ccco2)C(=O)c2cnccn2)cc1 (configuration not stated) the results were EBV LMP1 NFkB -10, NR2E3 ag-1 4, TROY NFkB inh -15, NR2E3 ag-2 -16 and HIF activator 174*.
Screening Cc1ccc(/C=C2/SC(=S)N(c3ccc(S(=O)(=O)Nc4nccs4)cc3)C2=O)cc1 returned EBV LMP1 NFkB 67*, NR2E3 ag-1 -1, TROY NFkB inh 61*, NR2E3 ag-2 -10 and HIF activator 0.
For CC1([N+](=O)[O-])COC2(OC1)C(=O)Nc1ccccc12 (configuration not stated) the results were NR2E3 ag-1 -1, TROY NFkB inh -8, NR2E3 ag-2 -8 and HIF activator 0.
